In ChEMBL document CHEMBL1153954, “Promiscuous aggregate-based inhibitors promote enzyme unfolding” (J Med Chem, 2009):
Calls of active or inactive are those of the source. The rule behind the calls is not given here.

Target: AmpC (Escherichia coli) (UniProt Q83TT7)
Assay: Inhibition of Escherichia coli AmpC assessed as induction of protein unfolding measured by trypsin mediated degradation of compound-AmpC enzyme complex at 250 uM after 15 mins by gel electrophoresis
Summary of the method: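 AmpC β-lactamase (0.5 μM) in 50 mM KPi, pH 7.0, with or without aggregator at 250 μM (1% DMSO final). Trypsin (0.01 or 0.025 mg/mL) added after 5 min. Digestion ran at room temperature for 0 min to 4 h. Samples were boiled 2 min in DTT-containing loading buffer, run on SDS-PAGE, and the β-lactamase band was scored against compound-free enzyme.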

AmpC (Escherichia coli), sequence (Q83TT7 as listed by the source): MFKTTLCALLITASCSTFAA

Activity: Active
SMILES: COC(=O)C1=C(C)NC(C)=C(C(=O)OCCN(C)Cc2ccccc2)C1c1cccc([N+](=O)[O-])c1 (stereo unspecified)
